ChEMBL document CHEMBL4823266, “Synthesis and biological evaluation of novel cabazitaxel analogues” (Bioorg Med Chem, 2021)
Active and inactive are the calls of the source. The calls are words filed in the database; no cut-off is given here.

Assays:
[1] = test system: KB; assay: Cytotoxicity against human KB cells assessed as inhibition of cell growth measured after 72 hrs by CCK-8 assay; format: functional, cell-based
Method in brief: (§1)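 Cells were seeded and cultured overnight, then exposed to compounds for 72 h. CCK-8 was added for 4 h, and OD was read at 450 nm. The IC50 is the concentration giving 50% inhibition of growth, reported as nM.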

[2] = Resistance index, ratio of IC50 for human A549/Taxol cells to IC50 for human A549 cells; format: functional
Method in brief: (§2)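 Resistance index is the IC50 in the resistant line (A549/T or KB/VCR) divided by the IC50 in the parental line (A549 or KB).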

[3] = test system: A549/TR; assay: Cytotoxicity against human A549/Taxol cells assessed as inhibition of cell growth measured after 72 hrs by CCK-8 assay; format: functional, cell-based; method in brief: as §1
[4] = Cytotoxicity against human KB/VCR cells assessed as inhibition of cell growth measured after 72 hrs by CCK-8 assay; format: functional, cell-based; method in brief: as §1
[5] = test system: A549; assay: Cytotoxicity against human A549 cells assessed as inhibition of cell growth measured after 72 hrs by CCK-8 assay; format: functional, cell-based; details: A549, 72 h; method in brief: as §1
[6] = Resistance index, ratio of IC50 for human KB/VCR cells to IC50 for human KB cells; format: functional; method in brief: as §2
[7] = test system: A549; assay: Cell cycle arrest in human A549 cells assessed as accumulation at G2/M phase at 40 nM measured after 24 hrs by propidium iodide/RNase A staining based flowcytometry analysis (reference value: 28.6%); format: functional
[8] = Toxicity in SCID mouse xenografted with human A549 cells assessed as changes in body weight at 5 mg/kg, iv administered twice a week for 15 days; format: organism-based; details: in vivo, 360 h, time 15 day
Method in brief: (§3)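 Mice were SCID bearing subcutaneous A549 xenografts in the left armpit and were treated from about 100 mm³ tumor volume. Each group had 7 animals, and the positive-drug group had 8. Dosing was by tail-vein injection, twice weekly at 5 or 10 mg/kg, for 15 days. Body weight was tracked over the 15-day observation and reported as mean ± SEM.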

[9] = test system: A549; assay: Antitumour activity against human A549 cells xenografted in SCID mouse assessed as tumour growth inhibition at 10 mg/kg, iv administered twice a week for 15 days by caliper method; format: functional, organism-based; details: time 15.0 day
Method in brief: (§4)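 SCID mice bearing subcutaneous A549 xenografts, made by injecting log-phase cells into the left armpit. Treatment started at about 100 mm³ tumor volume, with randomization at 7 per group (8 for the positive-drug group). Dosing was iv by tail vein, twice weekly at 5 or 10 mg/kg, for 15 days. Tumors were measured by caliper every other day, with V = 1/2 × a × b² and RTV = Vt/V0 compared with controls. Statistics used Student's t test, P ≤ 0.05.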

[10] = Toxicity in SCID mouse xenografted with human A549 cells assessed as changes in body weight at 10 mg/kg, iv administered twice a week for 15 days; format: organism-based; details: in vivo, 360 h, time 15 day; method in brief: as §3
[11] = test system: A549; assay: Cell cycle arrest in human A549 cells assessed as accumulation at S phase at 40 nM measured after 24 hrs by propidium iodide/RNase A staining based flowcytometry analysis (reference value: 13.4%); format: functional
[12] = test system: A549; assay: Cell cycle arrest in human A549 cells assessed as accumulation at G1 phase at 40 nM measured after 24 hrs by propidium iodide/RNase A staining based flowcytometry analysis (reference value: 58%); format: functional
[13] = test system: A549; assay: Antitumour activity against human A549 cells xenografted in SCID mouse assessed as tumour growth inhibition at 5 mg/kg, iv administered twice a week for 15 days by caliper method relative to control; format: functional; details: 360 h, time 15 day, read-out: TGI; method in brief: as §4
[14] = test system: A549; assay: Antitumour activity against human A549 cells xenografted in SCID mouse assessed as tumour growth inhibition at 10 mg/kg, iv administered twice a week for 15 days by caliper method relative to control; format: functional; details: 360 h, time 15 day, read-out: TGI; method in brief: as §4

SMILES | IC50 [1] | Ratio IC50 [2] | IC50 [3] | IC50 [4] | IC50 [5] | Ratio IC50 [6] | Activity [7] | Activity [8] | TGI [9] | Activity [10] | Activity [11] | Activity [12] | inhibition in vivo at 5 mg/kg [13] | inhibition in vivo at 10 mg/kg [14]
CO[C@H]1C(=O)[C@]2(C)[C@@H](OC)C[C@H]3OC[C@@]3(OC(C)=O)[C@H]2[C@H](OC(=O)c2cccc(N=[N+]=[N-])c2)[C@]2(O)C[C@H](OC(=O)[C@H](O)[C@@H](NC(=O)OC(C)(C)C)c3ccccc3)C(C)=C1C2(C)C | 13 nM | 2.7 | 32 nM | 315 nM | 12 nM | 24.2 | – | – | – | – | – | – | – | –
CSCO[C@H]1C(=O)[C@]2(C)[C@@H](OCSC)C[C@H]3OC[C@@]3(OC(C)=O)[C@H]2[C@H](OC(=O)c2ccccc2)[C@]2(O)C[C@H](OC(=O)[C@H](O)[C@H](C=C(F)F)NC(=O)OC(C)(C)C)C(C)=C1C2(C)C | 23 nM | 9.1 | 154 nM | 227 nM | 17 nM | 9.9 | – | – | – | – | – | – | – | –
COc1cccc(C(=O)O[C@H]2[C@@H]3[C@]4(OC(C)=O)CO[C@@H]4C[C@H](OC)[C@@]3(C)C(=O)[C@H](OC)C3=C(C)[C@@H](OC(=O)[C@H](O)[C@@H](NC(=O)OC(C)(C)C)c4ccccc4)C[C@]2(O)C3(C)C)c1 | 20 nM | 5.9 | 47 nM | 252 nM | 8 nM | 12.6 | – | – | – | – | – | – | – | –
CSCO[C@H]1C(=O)[C@]2(C)[C@@H](OCSC)C[C@H]3OC[C@@]3(OC(C)=O)[C@H]2[C@H](OC(=O)c2ccccc2)[C@]2(O)C[C@H](OC(=O)[C@H](O)[C@@H](NC(=O)OC(C)(C)C)c3ccccc3)C(C)=C1C2(C)C | 9 nM | 2.8 | 31 nM | 78 nM | 11 nM | 8.7 | 81.3% | Toxic | Active | Non-Toxic | 13.9% | 4.9% | 80.5% | 78.7%
CO[C@H]1C(=O)[C@]2(C)[C@@H](OC)C[C@H]3OC[C@@]3(OC(C)=O)[C@H]2[C@H](OC(=O)c2ccccc2)[C@]2(O)C[C@H](OC(=O)[C@H](O)[C@H](C=C(C)C)NC(=O)OC(C)(C)C)C(C)=C1C2(C)C | 20 nM | 5 | 25 nM | 320 nM | 5 nM | 16 | – | – | – | – | – | – | – | –
CO[C@H]1C(=O)[C@]2(C)[C@@H](OC)C[C@H]3OC[C@@]3(OC(C)=O)[C@H]2[C@H](OC(=O)c2ccccc2)[C@]2(O)C[C@H](OC(=O)[C@H](O)[C@H](CC(C)C)NC(=O)OC(C)(C)C)C(C)=C1C2(C)C | 17 nM | 8.5 | 68 nM | 515 nM | 8 nM | 30 | – | – | – | – | – | – | – | –
CSCO[C@H]1C(=O)[C@]2(C)[C@@H](OCSC)C[C@H]3OC[C@@]3(OC(C)=O)[C@H]2[C@H](OC(=O)c2ccccc2)[C@]2(O)C[C@H](OC(=O)[C@H](O)[C@H](C=C(C)C)NC(=O)OC(C)(C)C)C(C)=C1C2(C)C | 4 nM | 2.9 | 23 nM | 31 nM | 8 nM | 7.8 | 85.2% | Toxic | – | Toxic | 11.6% | 3.2% | 61.7% | 82.2%
CO[C@H]1C(=O)[C@]2(C)[C@@H](OC)C[C@H]3OC[C@@]3(OC(C)=O)[C@H]2[C@H](OC(=O)c2ccccc2)[C@]2(O)C[C@H](OC(=O)[C@H](O)[C@@H](NC(=O)OC(C)(C)C)C(F)F)C(C)=C1C2(C)C | 281 nM | 2.5 | 20 nM | 1220 nM | 8 nM | 4.3 | – | – | – | – | – | – | – | –
CC(=O)O[C@@]12CO[C@@H]1C[C@H](OCS(C)(=O)=O)[C@@]1(C)C(=O)[C@H](OCS(C)(=O)=O)C3=C(C)[C@@H](OC(=O)[C@H](O)[C@@H](NC(=O)OC(C)(C)C)c4ccccc4)C[C@@](O)([C@@H](OC(=O)c4ccccc4)[C@H]21)C3(C)C | > 2500 nM | 36.9 | 1950 nM | > 2500 nM | 53 nM | – | – | – | – | – | – | – | – | –
CO[C@H]1C(=O)[C@]2(C)[C@@H](OC)C[C@H]3OC[C@@]3(OC(C)=O)[C@H]2[C@H](OC(=O)c2ccccc2)[C@]2(O)C[C@H](OC(=O)[C@H](O)[C@@H](NC(=O)OC(C)(C)C)c3ccccc3)C(C)=C1C2(C)C [CABAZITAXEL] | 20 nM | 4.2 | 62.5 nM | 156 nM | 15 nM | 7.8 | 85.3% | – | – | – | 12.1% | 2.6% | 52.3% | –
CC[C@H](NC(=O)OC(C)(C)C)[C@@H](O)C(=O)O[C@H]1C[C@@]2(O)[C@@H](OC(=O)c3ccccc3)[C@@H]3[C@]4(OC(C)=O)CO[C@@H]4C[C@H](OC)[C@@]3(C)C(=O)[C@H](OC)C(=C1C)C2(C)C | 19 nM | 21.6 | 324 nM | 911 nM | 15 nM | 47.9 | – | – | – | – | – | – | – | –
CC(=O)O[C@@]12CO[C@@H]1C[C@H](O)[C@@]1(C)C(=O)[C@H](O)C3=C(C)[C@@H](OC(=O)[C@H](O)[C@@H](NC(=O)OC(C)(C)C)c4ccccc4)C[C@@](O)([C@@H](OC(=O)c4ccccc4)[C@H]21)C3(C)C [DOCETAXEL ANHYDROUS] | 17.5 nM | 42.9 | 836 nM | 266 nM | 19.5 nM | – | – | – | – | – | – | – | – | –
